Lmaj promast – Leishmania major promastigote growth inhibition | inhibition, % at 10 µM | 9% of 200,000 active | AID 1063 | Leishmania major promastigotes, resazurin fluorescence viability; in the data active = inhibition above about 50%;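 also: promastigotes grown with compound for 44 hours at 28 °C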
WT yeast gro inh – growth inhibition of WT yeast, mitochondrial fusion screen. mitochondrial fusion phenotypic screen, WT strain. inhibition, % at 10 µM. 2.1% of 190,000 active; in the data active = inhibition above about 58%; tested in S. cerevisiae
KCC2 mod – modulators of human KCC2 chloride dependent transport. Q9H2X9. KCC2 cells, thallium flux FluoZin-2 fluorescence. B-score of Tl+ flux slope (higher = more flux/activation; lower = inhibition) at 10 µM. 2.2% of 190,000 active;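 active = thallium flux slope and its plate-corrected score both differing from the plate sample mean at a set confidence after two filtering rounds, in either direction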;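 also: slope of fluorescence scaled to starting intensity during 10 to 20 s after thallium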
ROMK primary – modulators of human ROMK potassium channel | P48048 | Tet-inducible ROMK, thallium flux fluorescence; actives lie on both sides | B-score at 10 µM | 2% of 130,000 active;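 active = signal ratio slope over the read window, or its plate-corrected B-score, at least 3 SD from the plate mean, either direction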;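 also: B-score of the F/F0 ratio slope over 7 to 12 s after thallium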
Target sequence (P48048 whole entry, looked up): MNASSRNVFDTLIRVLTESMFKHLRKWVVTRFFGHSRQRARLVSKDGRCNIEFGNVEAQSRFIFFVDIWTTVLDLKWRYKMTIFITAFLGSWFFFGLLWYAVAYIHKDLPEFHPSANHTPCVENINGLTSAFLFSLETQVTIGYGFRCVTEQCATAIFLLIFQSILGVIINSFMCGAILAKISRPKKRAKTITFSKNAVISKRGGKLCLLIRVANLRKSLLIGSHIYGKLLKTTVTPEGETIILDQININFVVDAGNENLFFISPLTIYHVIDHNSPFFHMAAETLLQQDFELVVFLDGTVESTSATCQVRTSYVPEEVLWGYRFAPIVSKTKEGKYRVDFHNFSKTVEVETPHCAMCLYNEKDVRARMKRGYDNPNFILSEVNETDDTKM
Diaphorase inh – counter-screen for diaphorase-based assays: diaphorase inhibitors and chemical oxidizers; AID 1217; diaphorase resazurin-to-resorufin fluorescence, NADH, 16 min; bacterial (C. kluyveri) enzyme, not human; 0.69% of 190,000 active; inhibition, % at 20 µM;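 active = primary screen inhibition at 20 µM above a set limit, cut at about 50% in these data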
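Assay system – diaphorase enzyme from Clostridium kluyveri · Amount – diaphorase 0.14 U/mL (working solution) · Times – reaction incubation of 16 min at room temperature · Controls – No-NADH positive control and DMSO neutral control · Signal – resorufin fluorescence 544/590 nm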
Diaph act CS – diaphorase activation or chemical reduction counter-screen; Diaphorase/resazurin coupled assay, resorufin fluorescence, 16 min; hits give high values; 1 = vehicle wells, 0 = NADH-free wells; activation factor at 20 µM; 0.005% of 190,000 active; AID 1229;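 active = diaphorase activity raised at least twofold by the compound at 20 µM; inactive = activation factor below 2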
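Material: purified diaphorase enzyme from Clostridium kluyveri; Also added: 0.114 mM NADH and 0.1 mM resazurin, final amounts; Doses: single compound dose of 20 µM, 1% DMSO final; Times: 16 min enzyme reaction, ambient temperature; Detection: resorufin fluorescence, excitation 544 nm, emission 590 nm; Measure: increased resorufin signal from activators or reducing compounds.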
KCC2 sec1 – confirmation of human KCC2 transport modulators. normalised thallium flux (F/F0 slope) at 10 µM. AID 1713. shares compounds with KCC2 mod. HEK293-KCC2, thallium flux, FluoZin2 fluorescence; hits give high values. 15% of 3,700 active;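 active = thallium flux slope above the same plate's solvent-only control mean plus 3 SD; inconclusive = the two replicate wells disagree; inactive = no significant difference from solvent-only control wells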
KCC2 bumet counter – thallium flux despite bumetanide block in KCC2 cells, secondary assay 3. normalized thallium flux at 10 µM. shares compounds with KCC2 mod. 49% of 3,700 active. HEK293-KCC2 + bumetanide/ouabain, thallium flux FluoZin2; hits give high values;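 active = thallium entry rate above the same plate's blocked-transporter control wells by more than 3 SD; inconclusive = the two repeat wells disagree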;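 also: raw slope of fluorescence over initial fluorescence between 10 and 20 s after thallium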
KCC2 secondary2 – confirmation of human KCC2 transport modulators; shares compounds with KCC2 mod; HEK293-KCC2, thallium flux FluoZin2 fluorescence; actives lie on both sides; F/F0 rise rate, 10–20 s post-thallium; normalized thallium flux at 10 µM; 23% of 3,700 active; AID 1715;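 active = thallium flux slope more than 3 SD above or below the plate's solvent-only control mean, mostly below; inconclusive = the two repeat wells disagreed; inactive = no significant shift from solvent-only controls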
HEK293 Tl flux – parental HEK flux effect, counter-screen | shares compounds with KCC2 mod | thallium flux rate (normalised fluorescence) at 10 µM | 46% of 3,700 active | HEK293 parental cells, thallium flux FluoZin2, ouabain; baseline-ratio fluorescence slope, 10–20 s after thallium | AID 1716;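 active = thallium flux rate significantly above the same plate's solvent-only control wells, beyond their mean plus 3 SD; inconclusive = the two replicate wells gave conflicting results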
KCC2 retest ouab – modulates human KCC2 on retest with ouabain; shares compounds with KCC2 mod; HEK293-KCC2, thallium flux FluoZin2 fluorescence; bidirectional: low = inhibitor, high = activator; raw Tl+ flux slope (below DMSO = inhibition, above = activation) at 10 µM; 48% of 3,700 active; AID 1717;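 active = thallium flux slope beyond 3 SD from same-plate DMSO control mean in most replicates, usually higher, sometimes lower; inconclusive = repeat tests gave conflicting results; inactive = no significant difference from controls in most replicates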;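 also: slope of initial-normalized fluorescence between seconds 10 and 20 after thallium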
HEK counter2 – acts in parental HEK cells, second KCC2 counter-screen; shares compounds with KCC2 mod; HEK293 parental, thallium flux FluoZin-2 fluorescence slope; thallium flux slope at 10 µM; 33% of 3,700 active;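 active = thallium flux slope above the same plate's solvent-control mean plus 3 SD in both duplicate wells; inconclusive = duplicate wells that disagreed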;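 also: run without ouabain in cells lacking the KCC2 cotransporter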
Hits are given with their value; . = inactive; ? = inconclusive; / = no result given. Hits are enriched below; roughly 12% of the tested compounds scored in any of these assays.

SMILES | Lmaj promast | WT yeast gro inh | KCC2 mod | ROMK primary | Diaphorase inh | Diaph act CS | KCC2 sec1 | KCC2 bumet counter | KCC2 secondary2 | HEK293 Tl flux | KCC2 retest ouab | HEK counter2
N#Cc1nc(Cc2cccc3ccccc23)oc1NCC1CCCO1 (centres undefined) | . | . | / | . | . | . | . | . | ? | . | 0.016 | .
CN(C(=O)CSc1nc2ccccc2s1)c1c(N)n(Cc2ccccc2)c(=O)[nH]c1=O | . | . | . | . | . | . | / | / | / | / | / | /
COc1cccc(CNC(=O)C2=C(C)C(=O)OC23CCC(C)CC3)c1 (centres undefined) | . | . | / | / | . | . | / | / | / | / | / | /
COc1ccc(S(=O)(=O)Nc2cccc(Cl)c2)cc1OC | . | . | . | / | . | . | / | / | / | / | / | /
CCOc1ccc(NC2=C(OC)C(=O)c3ccccc3C2=O)cc1 | . | . | . | . | . | . | / | / | / | / | / | /
CCOc1cc(N2CCOCC2)c(OCC)cc1NC(=O)Cc1ccc(OC)c(OC)c1 | . | . | -4.7 | / | . | . | . | . | . | . | . | .
N#CCSc1nnc(COc2cccc3ccccc23)n1-c1cccc(Cl)c1 | . | . | 7.6 | . | . | . | . | ? | . | . | . | .
Cc1ccsc1/C=N\NC(=O)c1n[nH]c2c1CCC2 | . | . | . | / | . | . | / | / | / | / | / | /
CCSc1oc(-c2ccco2)nc1S(=O)(=O)c1ccccc1 | . | . | 6.5 | / | . | . | . | . | . | . | . | .
CCc1cccc(CC)c1NC(=S)NCCc1c(C)[nH]c2ccccc12 | . | 68 | -3.8 | . | . | . | . | ? | . | ? | . | .
Cc1ccc2nsnc2c1NS(=O)(=O)c1c(C)ccc2nsnc12 | . | / | 7.6 | . | . | . | . | 0.0277 | . | 0.0204 | 0.0287 | 0.0192
CCCCCCCCC(=O)NNC(=O)c1c(O)c2ccccc2n(CCC)c1=O | . | . | 6.3 | . | . | . | . | 0.012 | . | 0.015 | . | ?
COc1cc(C(F)(F)F)c(C(=O)N(C)Cc2cc(Cl)cc(Cl)c2)cn1 | / | / | . | / | / | / | / | / | / | / | / | /
O=C(NCc1ccccn1)C(=O)NN=C1CCCCCCC1 | . | . | . | . | . | . | / | / | / | / | / | /
O=C(NNC(=O)c1csc(-c2cnccc2C(F)(F)F)n1)c1ccc(C(F)(F)F)cc1 | / | / | 5.9 | . | / | / | ? | 0.041 | . | 0.013 | ? | ?
O=C(CSc1nnc(-c2ccncc2)n1-c1ccc(Cl)cc1)N1CCOCC1 | . | . | . | / | . | . | / | / | / | / | / | /
O=C(CC(C(=O)N1CCc2ccccc21)n1ccnc1)N1CCc2ccccc2C1 (centres undefined) | 100 | . | -6.2 | / | . | . | ? | . | 0.024 | . | ? | .
Cc1cc(C(=O)CSc2nnc(-c3cccc(F)c3)n2N)c(C)n1Cc1ccc2c(c1)OCO2 | 75 | . | / | . | . | . | . | . | . | . | . | .
O=[N+]([O-])c1ccc(O)c(/C=N/n2c(CO)nc3ccccc32)c1 | / | / | . | / | / | / | / | / | / | / | / | /
O=C(/C=C/c1cccs1)Nc1scc(-c2ccccc2)c1C(=O)O | . | . | -4.2 | . | . | . | . | ? | 0.021 | . | 0.014 | .
CSc1nsc(/C=C/Nc2ccc(O)cc2C)c1C#N | . | . | . | . | . | . | / | / | / | / | / | /
O=C(CSc1ncccn1)N/N=C/c1cccs1 | . | . | 4.5 | . | . | . | . | . | . | . | . | .
Cn1c(Cc2c[nH]c3ccccc23)n[nH]c1=S | . | . | / | . | . | . | . | . | . | ? | ? | .
O=C(NCc1cccs1)c1nc2c(nnn2Cc2ccc(F)cc2)c(=O)[nH]1 | . | . | -2.3 | / | . | . | . | ? | 0.023 | . | ? | .
CCNc1ccc(C(=O)OC(C(=O)NC(N)=O)C(C)C)cc1[N+](=O)[O-] (centres undefined) | . | . | / | . | . | . | / | / | / | / | / | /
SMILES | Lmaj promast | WT yeast gro inh | KCC2 mod | ROMK primary | Diaphorase inh | Diaph act CS | KCC2 sec1 | KCC2 bumet counter | KCC2 secondary2 | HEK293 Tl flux | KCC2 retest ouab | HEK counter2
CCCCc1c(C)nc2cc(-c3ccco3)[nH]n2c1=O | / | / | 4.5 | / | / | / | . | 0.014 | . | 0.013 | ? | 0.015
Cc1ccc(-n2nnc(-c3nccn3C)n2)cc1 | . | . | . | / | . | . | / | / | / | / | / | /
COc1ccc(OCCSc2nc(-c3ccccc3)cc(=O)[nH]2)cc1 | . | . | . | / | . | . | / | / | / | / | / | /
Cc1cc(C)nc(NS(=O)(=O)c2ccc(NC(=S)NC(=O)CC(C)C)cc2)n1 | . | . | . | . | . | . | / | / | / | / | / | /
Cc1cc(OCCN2CCOCC2)nc2ccccc12 | . | . | / | . | . | . | / | / | / | / | / | /
CC(=O)c1nc2ccccc2n1S(=O)(=O)c1ccc(C)cc1 | . | . | 5.6 | . | . | . | . | ? | . | . | . | .
CCC1CCCCN1C(=S)NC(=O)c1cccs1 (centres undefined) | . | . | 62.7 | . | . | . | 0.0363 | 0.103 | 0.0857 | 0.0882 | 0.0877 | 0.0872
CCOC(=O)N1CCN(C(=O)c2cccc(-n3c(=S)[nH]c4cc(Cl)ccc4c3=O)c2)CC1 | . | . | / | . | . | . | . | 0.012 | ? | 0.017 | 0.025 | 0.02
O=C(C1CCCN(S(=O)(=O)c2ccccc2[N+](=O)[O-])C1)N1CCN(c2ccccc2)CC1 (centres undefined) | . | . | . | / | . | . | / | / | / | / | / | /
S=C(Nc1ccccc1)Nc1cccc(Cl)c1Cl | . | . | 17 | . | . | . | . | 0.016 | . | 0.012 | ? | 0.014
Cc1c(Nc2nc(-c3ccc(Cl)cc3)cs2)c(=O)n(-c2ccccc2)n1C | . | . | -4.52 | / | . | . | . | . | 0.0241 | 0.00576 | 0.0135 | ?
O=C(NNc1nc2ccccc2s1)Nc1ccccc1 | . | . | . | . | . | . | / | / | / | / | / | /
CCn1c(=O)n(CC)c2cc(S(=O)(=O)N3CCC(c4ccccc4)CC3)ccc21 | . | . | / | . | . | . | . | . | 0.025 | . | 0.017 | .
CCCNCc1cc(OC)c(OCC(=O)Nc2ccccc2)cc1Br | . | . | . | . | . | . | / | / | / | / | / | /
Cc1nn(C(C)C)c(C)c1CN1CCCC(C(=O)c2cccc(OC(C)C)c2)C1 (centres undefined) | . | . | . | . | . | . | / | / | / | / | / | /

Screening data deposited in PubChem by several laboratories.
